What was measured:
[1] = test system: SH-SY5Y; test: Survival of human SH-SY5Y cells at 25 uM by MTS reduction assay; type: functional, cell-based; details: for viability at 25 µM: Homo sapiens, SH-SY5Y, read-out: Survival
In short: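 Viability was read by MTS reduction and expressed as percent of untreated cells, as the average ± SE of three independent measurements, representative of two independent experiments.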

[2] = biological target: Cyclin-dependent kinase 5/CDK5 activator 1 (Homo sapiens, UniProt Q00535); test: (§1) Inhibition of mammalian CDK5/p25; type: protein-complex assay
In short: (§2)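 Recombinant CDK5 and p25, each expressed in E. coli as GST fusions and affinity-purified on glutathione agarose, mixed in equal amounts. Phosphate incorporation onto P81 paper read by scintillation counting, blank subtracted. Activity taken as % of uninhibited. IC50 from dose-response curves.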

[3] = Inhibition of starfish CDK1/cyclin B in presence of 15 uM ATP; parameters: species or system Marthasterias glacialis
[4] = biological target: Cyclin-dependent kinase 5/CDK5 activator 1 (Homo sapiens, UniProt Q00535+Q15078); test: as §1; type: protein-complex assay; in short: as §2
[5] = test system: SH-SY5Y; test: Survival of human SH-SY5Y cells after 24 hrs by MTS reduction assay; type: functional, cell-based
[6] = test system: SH-SY5Y; test: Death of human SH-SY5Y cells in presence of 20 uM Q-VD-OPh by MTS reduction assay; type: functional, cell-based; details: Homo sapiens, SH-SY5Y
[7] = test system: SH-SY5Y; test: Death of human SH-SY5Y cells in absence of 20 uM Q-VD-OPh by MTS reduction assay; type: functional, cell-based; details: Homo sapiens, SH-SY5Y; read-out: IC50
[8] = test system: SH-SY5Y; test: Death of human SH-SY5Y cells at 25 uM after 48 hrs by LDH release assay; type: functional
In short: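 SH-SY5Y human neuroblastoma cells were grown in DMEM with 2 mM L-glutamine, antibiotics and 10% FCS at 37 °C under 5% CO2. […] Lactate dehydrogenase release was measured 48 h after addition and expressed as percent cell death.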

[9] = test system: SH-SY5Y; test: Survival of human SH-SY5Y cells after 48 hrs by MTS reduction assay; type: functional, cell-based

Sequence of Cyclin-dependent kinase 5/CDK5 activator 1 (Homo sapiens, UniProt Q00535+Q15078) (Q00535 whole entry): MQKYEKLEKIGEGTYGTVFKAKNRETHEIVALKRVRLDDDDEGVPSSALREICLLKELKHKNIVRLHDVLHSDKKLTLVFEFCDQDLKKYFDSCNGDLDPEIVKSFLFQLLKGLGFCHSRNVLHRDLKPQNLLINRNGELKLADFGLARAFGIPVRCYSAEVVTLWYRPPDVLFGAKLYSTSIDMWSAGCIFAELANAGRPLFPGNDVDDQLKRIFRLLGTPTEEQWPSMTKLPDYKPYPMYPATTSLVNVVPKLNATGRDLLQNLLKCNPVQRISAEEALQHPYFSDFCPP
Sequence of Cyclin-dependent kinase 5/CDK5 activator 1 (Homo sapiens, UniProt Q00535+Q15078) (Q15078 whole entry): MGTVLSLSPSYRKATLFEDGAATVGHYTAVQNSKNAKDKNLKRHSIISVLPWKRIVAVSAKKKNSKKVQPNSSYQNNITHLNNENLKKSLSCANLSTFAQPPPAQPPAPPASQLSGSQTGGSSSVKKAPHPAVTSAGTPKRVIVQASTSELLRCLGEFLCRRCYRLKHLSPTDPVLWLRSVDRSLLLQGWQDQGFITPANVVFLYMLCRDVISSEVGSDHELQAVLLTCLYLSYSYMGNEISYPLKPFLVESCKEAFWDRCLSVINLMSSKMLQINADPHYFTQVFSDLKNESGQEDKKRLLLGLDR
Sequence of Cyclin-dependent kinase 5/CDK5 activator 1 (Homo sapiens, UniProt Q00535) (Q00535 whole entry, the tested form may be a part): as the sequence (Q00535 whole entry) above
Sequence of Cyclin-dependent kinase 5/CDK5 activator 1 (Homo sapiens, UniProt Q00535) (Q15078 whole entry, further chain, the tested form may be a part): as the sequence (Q15078 whole entry) above

| Compound | viability at 25 µM [1] | IC50 [2] | IC50 [3] | also measured |
| --- | --- | --- | --- | --- |
| CC(=O)O/N=C1/C(c2c(O)[nH]c3c(F)cccc23)=Nc2ccccc21 | 39% | > 100 µM | 15 µM |  |
| CO/N=C1/C(c2c(O)[nH]c3c(Cl)cccc23)=Nc2ccccc21 | 97% | > 100 µM | > 10 µM |  |
| CC(=O)O/N=C1/C(c2c(O)[nH]c3c(Br)cccc23)=Nc2ccccc21 | 61% | > 100 µM | > 100 µM |  |
| CCN(CC)CCO/N=C1/C(c2c(O)n(C)c3c(Br)cccc23)=Nc2ccccc21 |  |  |  | Survival [1]: 83%; IC50 [4]: > 10 µM |
| Cn1c(O)c(-c2[nH]c3ccccc3c2N=O)c2cccc(F)c21 | 99% | > 100 µM | > 100 µM |  |
| Cn1c(O)c(C2=Nc3ccccc3C2=O)c2cccc(Br)c21 | 98% | > 100 µM | 100 µM |  |
| O=Nc1c(-c2c(O)[nH]c3c(F)cccc23)[nH]c2ccccc12 | 46% | 0.51 µM | 1.5 µM |  |
| Cn1c(O)c(-c2[nH]c3ccccc3c2N=O)c2cccc(Br)c21 | 84% | > 100 µM | > 100 µM |  |
| CO/N=C1\C(c2c(O)[nH]c3ccccc23)=Nc2ccccc21 | 86% | 0.4 µM | 1.4 µM |  |
| O=C1C(c2c(O)[nH]c3c(Br)cccc23)=Nc2ccccc21 | 92% | > 100 µM | > 100 µM |  |
| Oc1[nH]c2c(Br)cccc2c1C1=Nc2ccccc2/C1=N\OCCBr | 87% | 25 µM | > 100 µM |  |
| CC(=O)O/N=C1/C(c2c(O)n(C)c3c(Cl)cccc23)=Nc2ccccc21 | 96% | > 100 µM | > 10 µM |  |
| Cn1c(O)c(C2=Nc3ccccc3C2=O)c2cccc(I)c21 |  | > 100 µM | > 10 µM | Survival ([1]; sh-sy5y): 93% |
| Cn1c(O)c(C2=Nc3ccccc3C2=O)c2cccc(Cl)c21 | 94% | > 100 µM | > 10 µM |  |
| CC(=O)O/N=C1/C(c2c(O)n(C)c3c(F)cccc23)=Nc2ccccc21 | 105% | > 100 µM | > 10 µM |  |
| Cn1c(O)c(C2=Nc3ccccc3/C2=N\OCCN2CCOCC2)c2cccc(Br)c21 |  |  |  | Survival [1]: 98%; IC50 [4]: > 10 µM |
| Oc1[nH]c2c(Br)cccc2c1C1=Nc2ccccc2/C1=N\OCCn1ccnc1 |  |  |  | Survival [1]: 59%; IC50 [4]: > 10 µM |
| O=Nc1c(-c2c(O)[nH]c3ccccc23)[nH]c2ccccc12 [INDIRUBIN-3-MONOXIME] | 27% |  |  | IC50 ([5]; Homo sapiens, SH-SY5Y, 24 h): > 25 µM; IC50 [6]: > 25 µM; IC50 [7]: 13 µM; Activity [8]: 33%; IC50 ([9]; Homo sapiens, SH-SY5Y, 48 h): 12 µM |
| Oc1[nH]c2c(Br)cccc2c1C1=Nc2ccccc2/C1=N\OCCN1CCOCC1 |  |  |  | Survival [1]: 98%; IC50 [4]: > 10 µM |
| Cn1c(O)c(-c2[nH]c3ccccc3c2N=O)c2cccc(I)c21 | 74% | > 100 µM | > 100 µM |  |
| CCN(CC)CCO/N=C1/C(c2c(O)n(C)c3c(Br)cccc23)=Nc2ccccc21.Cl |  | > 10 µM | > 10 µM | Survival [1]: 15%; IC50 [6]: > 25 µM; IC50 [7]: 18 µM; Activity [8]: 58% |
| CO/N=C1/C(c2c(O)n(C)c3c(Cl)cccc23)=Nc2ccccc21 | 99% | > 100 µM | > 10 µM |  |
| Cn1c(O)c(C2=Nc3ccccc3C2=O)c2cccc(F)c21 | 101% | > 100 µM | > 10 µM |  |
| CCN(CC)C(=O)O/N=C1/C(c2c(O)[nH]c3c(Br)cccc23)=Nc2ccccc21 | 106% | > 100 µM | > 100 µM |  |
| CC(=O)O/N=C1/C(c2c(O)[nH]c3c(Cl)cccc23)=Nc2ccccc21 | 89% | > 100 µM | > 10 µM |  |
| CCN(CC)CCO/N=C1/C(c2c(O)[nH]c3c(Br)cccc23)=Nc2ccccc21 |  |  |  | Survival [1]: 49%; IC50 [4]: > 10 µM |
| O=C1Nc2ccccc2/C1=C1/Nc2ccccc2C1=O [INDIRUBIN] | 104% |  |  |  |

| Compound | viability at 25 µM [1] | IC50 [2] | IC50 [3] | also measured |
| --- | --- | --- | --- | --- |
| CO/N=C1/C(c2c(O)[nH]c3c(F)cccc23)=Nc2ccccc21 | 105% | > 100 µM | > 10 µM |  |
| CCN(CC)CCO/N=C1/C(c2c(O)[nH]c3c(Br)cccc23)=Nc2ccccc21.Cl (stereo in doubt; 13ls) |  |  |  | Survival [1]: 72%; IC50 [4]: > 10 µM |
| CC(=O)O/N=C1/C(c2c(O)n(C)c3c(I)cccc23)=Nc2ccccc21 | 82% | > 100 µM | > 10 µM |  |
| O=C1C(c2c(O)[nH]c3c(F)cccc23)=Nc2ccccc21 | 70% | ≥ 10 µM | 10 µM |  |
| O=C1Nc2ccc(Br)cc2/C1=C1/Nc2ccccc2/C1=N\O [INDIRUBIN 2] | 13% | 0.028 µM | 0.045 µM | IC50 ([5]; Homo sapiens, SH-SY5Y, 24 h): 18 µM; IC50 [6]: 23 µM; IC50 [7]: 13 µM; Activity [8]: 59%; IC50 ([9]; Homo sapiens, SH-SY5Y, 48 h): 12 µM |
| O=Nc1c(-c2c(O)[nH]c3c(I)cccc23)[nH]c2ccccc12 | 64% | 77 µM | 66 µM |  |
| CC(=O)O/N=C1/C(c2c(O)n(C)c3c(Br)cccc23)=Nc2ccccc21 | 95% | > 100 µM | 70 µM |  |
| CC(=O)O/N=C1/C(c2c(O)[nH]c3c(I)cccc23)=Nc2ccccc21 | 67% | > 100 µM | > 10 µM |  |
| CN(C)CCO/N=C1/C(c2c(O)n(C)c3c(Br)cccc23)=Nc2ccccc21 |  |  |  | Survival [1]: 49%; IC50 ([5]; sh-sy5y): > 25 µM; IC50 [6]: > 25 µM; IC50 [7]: 6.4 µM; Activity [8]: 33%; IC50 [4]: > 10 µM; IC50 ([9]; sh-sy5y): 5.5 µM |
| Cn1c(O)c(C2=Nc3ccccc3C2=O)c2ccccc21 | 98% |  | 100 µM |  |
| Cn1c(O)c(C2=Nc3ccccc3/C2=N\OCCBr)c2cccc(Br)c21 | 99% | > 10 µM | > 10 µM |  |
| Cl.Oc1[nH]c2c(Br)cccc2c1C1=Nc2ccccc2/C1=N\OCCN1CCOCC1 |  | > 10 µM | > 100 µM | Survival [1]: 76% |
| Cn1c(O)c(-c2[nH]c3ccccc3c2N=O)c2ccccc21 | 100% |  | 73 µM |  |
| CCN(CC)C(=O)O/N=C1/C(c2c(O)n(C)c3c(Br)cccc23)=Nc2ccccc21 | 105% | > 10 µM | > 10 µM |  |
| CO/N=C1/C(c2c(O)[nH]c3c(I)cccc23)=Nc2ccccc21 | 84% | > 100 µM | > 10 µM |  |
| Cl.Cn1c(O)c(C2=Nc3ccccc3/C2=N\OCCN2CCOCC2)c2cccc(Br)c21 | 90% | > 10 µM | > 10 µM |  |
| CC(=O)O/N=C1\C(c2c(O)[nH]c3ccccc23)=Nc2ccccc21 | 36% | 0.7 µM |  |  |
| CO/N=C1/C(c2c(O)n(C)c3c(I)cccc23)=Nc2ccccc21 | 99% | > 100 µM | > 10 µM |  |
| O=C1Nc2cc(Br)ccc2/C1=C1/Nc2ccccc2/C1=N\O [6BIO] | 5% |  |  | Activity [8]: 80% |
| CO/N=C1/C(c2c(O)[nH]c3c(Br)cccc23)=Nc2ccccc21 | 97% | > 100 µM | > 100 µM |  |
| Cn1c(O)c(C2=Nc3ccccc3/C2=N\OCCn2ccnc2)c2cccc(Br)c21 | 85% | > 10 µM | > 10 µM |  |
| Cn1c(O)c(-c2[nH]c3ccccc3c2N=O)c2cccc(Cl)c21 | 94% | > 100 µM | > 100 µM |  |
| Oc1[nH]c2c(Br)cccc2c1C1=Nc2ccccc2/C1=N\OCCN1CCCC1 |  |  |  | Survival [1]: 13%; IC50 ([5]; sh-sy5y): 3.6 µM; IC50 [6]: > 25 µM; IC50 [7]: 2 µM; Activity [8]: 14%; IC50 [4]: > 10 µM; IC50 ([9]; sh-sy5y): 2.3 µM |
| O=C1C(c2c(O)[nH]c3c(I)cccc23)=Nc2ccccc21 | 96% | > 100 µM | > 10 µM |  |
| O=C1C(c2c(O)[nH]c3c(Cl)cccc23)=Nc2ccccc21 | 92% | > 100 µM | > 10 µM |  |
| CO/N=C1/C(c2c(O)n(C)c3c(Br)cccc23)=Nc2ccccc21 | 100% | > 100 µM | > 100 µM |  |
| CO/N=C1/C(c2c(O)n(C)c3c(F)cccc23)=Nc2ccccc21 | 107% | > 100 µM | > 10 µM |  |
